Published values collected from several papers.
Each line is one published result; the experiments were not run side by side.
Neuronal acetylcholine receptor; alpha9/alpha10: Neuronal acetylcholine receptor; alpha9/alpha10 (Homo sapiens, UniProt Q9GZZ6+Q9UGM1)
CA2: Carbonic anhydrase 2 (CA2, Homo sapiens, UniProt P00918)

For `CC[N+]1(CC)CCN(c2ccc(NC(=O)c3cccc(C)n3)cc2)CC1`, the EC50 was 0.83 µM (Neuronal acetylcholine receptor; alpha9/alpha10; ion current; agonist; two-electrode voltage clamp; oocytes).
`COc1ccc(S(=O)(=O)Oc2cccc(C=NNC(=O)c3ccc(F)cc3)c2)cc1` has an IC50 of 0.139 µM (CA2; enzyme activity; inhibitor; absorbance).
`CNC(=O)c1ccc(-c2cnn3ccc(C(=O)N(C)c4ccc(Cl)c(C(=O)OC)c4)cc23)cc1` has an IC50 of > 30 µM (Receptor tyrosine-protein kinase erbB-2 (ERBB2, Homo sapiens, UniProt P04626); enzyme activity; inhibitor).
For `CCCNC(=O)c1ccc(N2CC[N+](CC)(CC)CC2)cc1`, the EC50 was 11 µM (Neuronal acetylcholine receptor; alpha9/alpha10; ion current; agonist; two-electrode voltage clamp; oocytes).
For `COC(=O)c1cc(N(C)C(=O)c2ccn3ncc(-c4ccc(C(=O)O)cc4)c3c2)ccc1Cl`, the IC50 was > 30 µM (cAMP-dependent protein kinase catalytic subunit alpha (PRKACA, Homo sapiens, UniProt P17612); enzyme activity; inhibitor).
`COc1ccc(S(=O)(=O)Oc2ccc(C=NNC(=O)c3ccc(F)cc3)cc2)cc1` has an IC50 of 0.0974 µM (CA2; enzyme activity; inhibitor; absorbance).
The IC50 of `COc1ccc2c3c([nH]c2c1)CCN(C)CC3` is reported as 3 µM (Neuronal acetylcholine receptor; alpha9/alpha10; ion current; antagonist; two-electrode voltage clamp; oocytes).
`COc1ccc(S(=O)(=O)Oc2ccccc2C=NNC(=O)c2ccc(F)cc2)cc1` has an IC50 of 0.156 µM (CA2; enzyme activity; inhibitor; absorbance).
`COc1ccc2[nH]c3c(c2c1)CCN(C)CC3` has an IC50 of 3.2 µM (Neuronal acetylcholine receptor; alpha9/alpha10; ion current; antagonist; two-electrode voltage clamp; oocytes).
For `CNC(=O)c1ccc(-c2cnn3ccc(C(=O)N(C)c4ccc(Cl)c(C(=O)O)c4)cc23)cc1`, the IC50 was > 30 µM (STE20-like serine/threonine-protein kinase (SLK, Homo sapiens, UniProt Q9H2G2); enzyme activity; inhibitor).
